Assay results of several laboratories.
Lines come from different studies, so protocols differ.
Target: Protein kinase C zeta type (PRKCZ, Homo sapiens, UniProt Q05513)

SMILES | observed | action | technique | concentration | quantity | value
Cn1c2c(Cl)c(Cl)ccc2c2cc[nH]c(=O)c21 | thermal stability | – | DSF | 10 µM | ΔTm | 0.4 °C
c1ccc(CNc2nc(N3CCOc4ccccc43)nc3c2CCCC3)cc1 | target engagement in cells | inhibitor | chemoproteomics | 20 mM | inhibition | 17.3%
COc1cc(Nc2cnc(C#N)c(O[C@H](C)CN(C)C)n2)ncc1-c1cnn(C)c1 | enzyme activity | inhibitor | radiometric | 10 µM | remaining activity | 79%
Cc1ccc(Nc2nccc(N(C)c3ccc4c(C)n(C)nc4c3)n2)cc1S(N)(=O)=O | enzyme activity | inhibitor | – | 0.3 µM | inhibition | -3%
COc1cc2ncnc(Nc3ccc(Oc4ccccc4)c(C)c3C)c2cc1OC | enzyme activity | inhibitor | – | 1 µM | inhibition | 14%
CN(c1ncccc1CNc1nc(Nc2ccc3c(c2)CC(=O)N3)ncc1C(F)(F)F)S(C)(=O)=O | enzyme activity | inhibitor | – | 1 µM | inhibition | 0%
Cc1ccc(C(=O)NCc2ccsc2)cc1C#Cc1cn(C(C)C)c2ncnc(N)c12 | enzyme activity | inhibitor | – | 1 µM | activity vs control | 111%
COc1cc(/C=C/C(=O)CC(=O)/C=C/c2ccc(O)c(OC)c2)ccc1O | enzyme activity | inhibitor | – | 1 µM | activity vs control | 94%
Cc1sc(C(=O)NC2COC2)cc1-n1cc(NC(=O)Nc2c(F)cccc2Cl)cn1 | enzyme activity | inhibitor | – | 10 µM | remaining activity | 104%
CCCS(=O)(=O)Nc1ccc(F)c(C(=O)c2c[nH]c3ncc(-c4ccc(Cl)cc4)cc23)c1F | enzyme activity | inhibitor | – | 1 µM | inhibition | < 20%
CCN1CCC2(CC1)NC(=O)c1c(c3ccc(Cl)c(Cl)c3n1C)C2C#N (racemic) | thermal stability | – | DSF | 10 µM | ΔTm | 0.1 °C
N#CCCc1ccc2c(c1)-c1[nH]c3ccc([N+](=O)[O-])cc3c1CC(=O)N2 | cell-free assay | – | – | 0.5 µM | remaining signal | 83.4%
Cn1c2c(Cl)c(Cl)ccc2c2cn[nH]c(=O)c21 | thermal stability | – | DSF | 10 µM | ΔTm | 0 °C
CNC(=O)c1cc(Oc2ccc(NC(=O)Nc3ccc(Cl)c(C(F)(F)F)c3)cc2)ccn1 | enzyme activity | inhibitor | – | 10 µM | inhibition | -5%
Cn1c2c(c3ccccc31)C(C#N)C(C)(C)NC2=O (centres unmarked) | thermal stability | – | DSF | 10 µM | ΔTm | -0.3 °C
Cn1c(=O)n(-c2ccc(C(C)(C)C#N)cc2)c2c3cc(-c4cnc5ccccc5c4)ccc3ncc21 | enzyme activity | inhibitor | – | 10 µM | remaining activity | 123%
Nc1nc(NC2CCCCC2)sc1C(=O)c1ccccc1 | enzyme activity | inhibitor | – | 10 µM | remaining activity | 83%
